EphB4 antag – EphB4-ephrin-B2 interaction antagonism; inhibition, % at 7 µM; 97,000 tested, 0.15% active; EphB4 LBD / TNYL-RAW-Alexa532 peptide, fluorescence polarization; P54760;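 active = inhibition above the screen-wide mean inhibition plus 3 SD, cut at about 15% in these data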;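 also: 0% = DMSO wells and 100% = excess unlabeled TNYL-RAW peptide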
Target sequence (P54760 whole entry, looked up, the tested form may be a part): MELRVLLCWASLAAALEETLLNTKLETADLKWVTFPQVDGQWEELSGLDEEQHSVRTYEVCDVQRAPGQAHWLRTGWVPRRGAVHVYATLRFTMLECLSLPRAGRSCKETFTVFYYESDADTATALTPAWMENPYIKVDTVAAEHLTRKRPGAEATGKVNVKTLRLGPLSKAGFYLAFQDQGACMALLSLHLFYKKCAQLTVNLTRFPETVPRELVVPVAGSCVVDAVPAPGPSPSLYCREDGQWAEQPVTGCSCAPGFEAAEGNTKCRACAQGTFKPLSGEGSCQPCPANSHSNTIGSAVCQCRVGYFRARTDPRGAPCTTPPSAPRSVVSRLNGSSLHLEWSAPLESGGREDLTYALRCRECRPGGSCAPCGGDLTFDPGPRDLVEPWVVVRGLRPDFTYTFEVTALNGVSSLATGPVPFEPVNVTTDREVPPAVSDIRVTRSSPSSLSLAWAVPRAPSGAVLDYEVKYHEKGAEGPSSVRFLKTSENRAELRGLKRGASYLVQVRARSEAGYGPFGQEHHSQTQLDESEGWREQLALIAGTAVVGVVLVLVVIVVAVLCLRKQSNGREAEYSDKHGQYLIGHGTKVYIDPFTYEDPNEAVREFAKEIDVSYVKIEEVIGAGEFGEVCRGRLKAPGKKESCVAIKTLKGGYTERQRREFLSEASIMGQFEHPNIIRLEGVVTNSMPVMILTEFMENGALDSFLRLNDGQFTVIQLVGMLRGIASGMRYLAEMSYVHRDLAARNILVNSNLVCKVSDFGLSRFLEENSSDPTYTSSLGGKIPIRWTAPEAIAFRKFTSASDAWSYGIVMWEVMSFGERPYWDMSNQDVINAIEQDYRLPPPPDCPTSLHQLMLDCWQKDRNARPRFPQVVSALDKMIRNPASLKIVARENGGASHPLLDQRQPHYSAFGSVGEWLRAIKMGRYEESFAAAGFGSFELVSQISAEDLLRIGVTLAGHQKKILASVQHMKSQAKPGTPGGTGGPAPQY
Plk1 PBD FP – inhibitors of human Plk1 polo box domain binding | inhibition, %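 (tested at about 20 µM)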 | AID 693 | P53350 | 97,000 tested, 0.13% active | Plk1 PBD phosphopeptide binding, fluorescence polarization; in the data active = inhibition above about 34%, passing the limit was not always enough
Rev-RRE block – inhibitors of HIV-1 Rev-RRE RNA interaction; 97,000 tested, 0.79% active; AID 704; Rev peptide-RRE RNA binding, FRET; P05866; inhibition, % at 8 µM;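 active = inhibition above the screen-wide mean plus 3 SD, cut at about 35% in these data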;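 also: 0% = median DMSO wells and 100% = median Neomycin B control wells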
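Test system: Cy5-tagged RRE RNA duplex with fluorescein-tagged Rev peptide | Read-out: % inhibition of FRET ratio versus controls | Probe or stimulus: Labelled Rev peptide | Incubation: 5 min RNA-compound premix plus 15 min binding step, 25 °C | Technique: FRET fluorescence readout | Benchmarks: DMSO low control, neomycin B high control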
PLK1 kinase inh – PLK1 (human) kinase inhibition. P53350. recombinant PLK1 kinase, TR-FRET peptide phosphorylation. inhibition, % at 10 µM. 97,000 tested, 0.53% active. AID 619;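 active = inhibition of 50% or more in the single-concentration screen; inactive = inhibition below 50%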;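 also: 0% = DMSO max control and 100% = H-89 dihydrochloride min control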
FAK blocker – FAK (human) kinase inhibition; AID 727; biochemical FAK kinase activity assay; inhibition, %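 (tested at 7 µM)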; 97,000 tested, 0.84% active; Q05397; in the data active = inhibition above about 19%;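 also: 0% = DMSO and 100% = reference compound high control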
hDAT+cocaine – changed human dopamine transporter uptake under cocaine IC80; LLC-PK1 hDAT cells, [14C]-dopamine uptake with cocaine IC80; actives deviate in either direction; B-score at 10 µM; 110,000 tested, 1.3% active; Q01959;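 active = Z score or B-score, a plate-position-corrected score, falls beyond the plate's 99.7% confidence bounds, in either direction; inactive = both scores lie inside the 99.7% bounds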;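 also: scored against the spread of the other compound wells on the same plate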
An asterisk follows results filed as active; / = not tested or not shown; [ ] = dose if it differs, or a comment. Shown are actives, neighbours in structure and some others; about 3.2% of the full set was active somewhere.

SMILES	EphB4 antag	Plk1 PBD FP	Rev-RRE block	PLK1 kinase inh	FAK blocker	hDAT+cocaine
OCC1(O)OC[C@@H](O)[C@H]1O (stereo partly specified)	/	/	/	/	/	-0.934
CCOC(=O)Cc1csc(NC(=O)c2ccc(Cl)nc2)n1	4.1	-5.8	41.0*	-10.4	6.8	1.04
O=S(=O)(c1ccccc1)c1nc(-c2cccs2)oc1NCCCn1ccnc1	4.2	-6.6	5.7	-15.0	-1.7	2.54*
O=C(c1ccc(Cl)cc1)C1C2C(=O)N(c3ccccc3)C(=O)C2C2CCCN21 (stereo unspecified)	-10.6	-12.5	58.0*	-7.4	-0.3	-2.24
CO/N=C/C(C#N)c1ncc(C(F)(F)F)cc1Cl (stereo unspecified)	-7.9	4.2	2.9	-11.3	-3.7	-2.49*
Cc1cc2nc3n(c2cc1C)CC1CC(C(=O)NCc2cccc(C(F)(F)F)c2)N(C)C31 (stereo unspecified)	/	/	/	/	/	0.806
CCO[C@@H]1OC(C(=O)N2CCN(Cc3ccc4c(c3)OCO4)CC2)=C[C@H](c2csc3ccccc23)[C@H]1CCCO	/	/	/	/	/	0.895
Cn1c(SCC(=O)N2CCN(c3ccccc3)CC2)nnc1-c1c[nH]c2ccccc12	-0.9	15.1	3.3	67.0*	2.5	0.067
Cc1nn(C(=O)CCCC(=O)n2nc(C)c(Cl)c2C)c(C)c1Cl	5.1	-12.4	7.9	-9.2	-0.1	/
C#CCSc1nnc(-c2cc3c(C(F)(F)F)nn(C)c3s2)n1C	1.0	2.4	2.2	-11.4	-2.7	0.00147
CC(=O)c1ccc(S(=O)c2ccccc2)cc1 (stereo unspecified)	-9.7	23.5	1.5	-3.9	-2.5	-0.509
N#C/C(=C/c1ccc(N2CCCCC2)o1)C(=O)Nc1ccc(Cl)cc1	-6.3	-160.9	139.3*[fluorescence artefact?]	-15.3	1.0	0.773
CN1C(=O)CCC1(O)c1ccccc1 (stereo unspecified)	-3.9	-6.6	5.9	-6.4	-0.6	0.716
COc1ccc(C(=O)N2c3ccccc3CC2C)cc1OC (stereo unspecified)	2.9	-6.3	0.3	-5.4	2.3	0.52
Cn1c(=O)[nH]c(=O)c2c1nc(N1CCCC1)n2CCCSc1nc2ccccc2o1	/	/	/	/	/	0.218
COc1ccc(NC(=O)c2ccc3snnc3c2)cc1	-8.8	4.9	2.3	-9.1	-1.2	-2.91*
CCOc1cc(N2CCOCC2)c(OCC)cc1NC(=O)CC12CC3CC(CC(C3)C1)C2	-1.7	2.3	-0.6	-5.4	3.0	2.68*
CC(O)(CS(=O)(=O)Cc1ccccc1)C(=O)Nc1cccc(C(F)(F)F)c1 (stereo unspecified)	5.0	-28.3	2.5	-5.3	-4.8	-2.81*
Cn1nc(-c2ccc(Cl)cc2)c2cc(C(=O)NCCCN3CCOCC3)sc21	-2.8	-8.1	9.2	-7.1	0.6	-0.458
O=C(NCc1ccc2c(c1)OCO2)c1ccccn1	0.6	-9.8	3.7	-18.0	0.4	-0.607
CN1CCc2c(sc(/N=C/c3cccs3)c2C(N)=O)C1	-4.0	-5.4	80.8*	-14.1	4.5	-0.65
Cc1cccc(-c2noc(CN(C(=O)c3ccc(Br)o3)C(C)C)n2)c1	2.3	-5.6	10.8	-18.5	-1.1	1.81*
Cn1c(=O)c(=O)n(C)c2cc(S(=O)(=O)Nc3ccc4c(c3)OCCO4)ccc21	4.9	-12.2	5.7	-7.2	-9.6	-0.0384
COC(=O)c1ccccc1NC(=O)c1cccc(NC(=O)CSCc2ccccc2)c1C	-2.5	26.1	9.3	-7.0	-3.2	0.264
N#Cc1ccc(-c2ccc(F)cc2)nc1SCC(=O)Nc1sc2c(c1C#N)CCC2	-2.0	5.1	15.1	-26.3	-22.9	-0.0858
SMILES	EphB4 antag	Plk1 PBD FP	Rev-RRE block	PLK1 kinase inh	FAK blocker	hDAT+cocaine
CN(C[C@@H](CC1CCCCC1)N(C[C@H](Cc1ccccc1)N(CCc1ccccc1)N=O)N=O)N=O	/	/	/	/	/	0.00735
C=CCn1c(C)c(C(C)=O)c(N2CCCC2)nc1=S	-6.2	-21.4	10.3	-21.4	-0.9	0.238
c1ccc2c(c1)c1ccccc1n1c(-c3ccc4c(c3)OCO4)nnc21	0.6	19.1	9.6	-9.7	-8.3	-0.0556
CCS(=O)(=O)N1CCN(S(=O)(=O)c2ccccc2)CC1	-1.5	-11.6	0.6	10.7	-0.6	-9.55*
Cn1c(=O)c2[nH]c(-c3ccc(S(=O)(=O)O)cc3)nc2n(C)c1=O	/	/	/	/	/	0.23
Cn1c(=O)oc2cc(S(=O)(=O)Nc3ccc4c(c3)OCCO4)ccc21	3.6	-10.4	38.3*	-25.8	-3.5	-0.0781
COc1ccc(C(=O)Cc2ccc(OC)c(OC)c2)c(OC)c1	1.1	7.0	6.6	-14.2	-4.1	0.0307
CC1(C)C(=O)OC(C(=O)c2ccc(C(C)(C)C)cc2)C(C)(C)C1=O (stereo unspecified)	-6.8	6.2	11.7	6.2	1.8	-0.22
CC(C)c1ccc(C2C(C#N)=C(N)N3C(=C2C#N)Sc2ccccc23)cc1 (stereo unspecified)	5.1	-26.0	55.7*	-14.8	3.0	0.00371
CCOC(=O)CN(C)C(=O)C1CCCN1C(=O)OC(C)(C)C (stereo unspecified)	/	/	/	/	/	-0.297
Cc1cc(NC(=O)CSc2nc3ccccc3c(=O)n2Cc2ccccc2)no1	3.2	-11.0	7.5	-6.3	2.2	-8.15*
COCCNC(=O)c1ccccc1NS(=O)(=O)c1ccc(Br)s1	2.9	-18.3	1.2	-2.8	1.0	-0.294
O=C(O)CCC(=O)N1CCN(c2nc(-c3ccccc3Cl)c3cc(Br)ccc3n2)CC1	15.7*	2.5	0.5	-15.0	-6.6	2.98*
c1cc(CNc2ccc3c(c2)OCO3)ccn1	2.6	-18.2	10.1	2.2	-6.5	0.21
Nc1nncn1C(=O)c1cccs1	-0.1	-9.6	8.8	57.4*	0.3	2.79*
Cc1cc(C)cc(NC(=O)c2snc3c(=O)[nH]cnc23)c1	-1.7	-38.0	-3.3	5.9	1.3	0.245
COc1cccc(NS(=O)(=O)c2cc(C)sc2C)c1	-1.4	-10.5	2.1	-7.6	1.3	2.64*
O=C(NCc1ccc2c(c1)OCO2)c1cccc(Cl)c1	/	/	/	/	/	-0.135
O=C(CCN1C(=O)C2C3C=CC(C3)C2C1=O)Nc1nccs1 (stereo unspecified)	-8.5	9.1	2.6	1.0	0.1	-0.272
O=c1cc(-c2cccc(Br)c2)oc2cccc(O)c12	/	/	/	/	/	-1.18
O=C1CN(C(=O)COC(=O)CCSc2ccccc2Cl)c2ccccc2N1	0.5	6.5	5.4	4.2	0.1	-0.968
O=C(NCc1ccccc1)C1=C[C@@H](C2CCCCC2)C[C@@H](OCCCCO)O1	/	/	/	/	/	0.976
CCC1(CC)Cc2ccccc2-c2nc(NCCO)[nH]c(=O)c21	0.2	4.0	8.2	-10.6	1.6	-2.74*
O=C(c1cc2ccccc2oc1=O)N1CCN(c2ncccn2)CC1	6.4	-5.8	10.0	-5.1	0.0	2.88*

Screening data (PubChem BioAssay)
